# From article PMC3377336 (EMBO Molecular Medicine, 2010)
# Structures can show the parent of a compound that is named as a salt. Where two headings read alike, the source gives them in different places.
# Key:
# [1] = tested on: NB TICs; assay: Sphere-formation secondary assay, NB TICs; assay type: cell-based, human; settings: for Fold difference in potency (EC50, sphere formation) NB TICs vs SKPs: text and legends
# [2] = tested on: NB67 cells
# [3] = tested on: NB67 cells; assay: Secondary assay on NB67 TICs; settings: same patient as NB12, 2 years later
# [4] = tested on: NB12 xenograft tumours; assay: NB12 xenograft tumours in NOD/SCID mice; assay type: in vivo; settings: 14 days
# [5] = tested on: SKPs; assay: Sphere-formation secondary assay, SKPs; assay type: cell-based, human; settings: up to doses of 1 µM
# [6] = tested on: SH-SY5Y cells; assay: alamarBlue dose-response assay; assay type: cell-based, human; settings: serial dilutions, alamarBlue day 6, read day 7
# [7] = tested on: NB88R2 xenograft tumours; assay: NB88R2 xenograft tumours in NOD/SCID mice; assay type: in vivo; settings: NB88 tumours; 3 mg/kg IP daily, 14 days
# [8] = tested on: SK-N-AS cells; assay: alamarBlue dose-response assay; assay type: cell-based, human; settings: serial dilutions, alamarBlue day 6, read day 7
# [9] = tested on: NB12 TICs; assay: Cell viability by trypan blue exclusion; assay type: cell-based, human; settings: 50 nM rapamycin
# [10] = tested on: NB TICs; assay: Apoptosis: nuclear morphology, sub-2n DNA content, cleaved PARP; assay type: cell-based, human; settings: 50 nM rapamycin
# Method in brief: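 NB12 cells (40,000) on lysine/laminin-coated chamber slides, treated in duplicate 24 h after plating, then fixed with 4% paraformaldehyde and 0.5 µg/ml Hoechst 33342; nuclei counted in 15 random fields. For DNA content and blots, 200,000 NB TICs per 25 cm2 flask were treated 48 h post-plating. Cells were ethanol-fixed, RNaseA/propidium iodide 1 h 37 °C, flow cytometry. NP-40 lysates were immunoblotted for cleaved PARP.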
# [11] = tested on: NB12 xenograft tumours; assay: Sphere formation of cells re-isolated from treated NB12 xenograft tumours; assay type: in vivo, NOD/SCID mice; settings: dissociated tumours, methylcellulose, 10 days; 3 mg/kg IP daily
# [12] = tested on: p70S6K and S6RP phosphorylation; assay: Immunoblot of mTOR target proteins; assay type: cell-based, human; settings: 50 nM, 1 h
# [13] = tested on: SMS-KCNR cells; assay: Sphere-formation secondary assay, SMS-KCNR; assay type: cell-based, human; settings: up to doses of 1 µM
smiles,measurement,setting,value
COc1ccc2c(c[n+](C)c3c4cc5c(cc4ccc23)OCO5)c1OC [Chelerythrine chloride],Selective cytotoxicity for NB TICs (PKC inhibitors),"[1]; sphere formation, NB TICs vs SKPs",selectively cytotoxic
COc1cc2c(c(OC)c1OC)-c1ccc(OC)c(=O)cc1[C@@H](NC(C)=O)CC2 [Colchicine],Cytotoxicity to NB67 cells,[2],not cytotoxic
CO[C@H]1C=C[C@@]23c4cc5c(cc4CN(C[C@@H]2O)[C@H]3C1)OCO5 [Crinamine],"Fold difference in potency (EC50, sphere formation) NB TICs vs SKPs",[1],> 50 fold
C=C1C(=O)O[C@H]2[C@H]1CC/C(C)=C/CC[C@@]1(C)O[C@@H]21 [Parthenolide],"Fold difference in potency (EC50, sphere formation) NB TICs vs SKPs",[1],3-50 fold
COc1cc([C@@H]2c3cc4c(cc3[C@H](O)[C@H]3COC(=O)[C@H]23)OCO4)cc(OC)c1OC [Podophyllotoxin],Cytotoxicity to NB67 cells,[2],not cytotoxic
CCN(CC)CCCC(C)Nc1c2ccc(Cl)cc2nc2ccc(OC)cc12 (stereo not drawn) [Quinacrine dihydrochloride],"Fold difference in potency (EC50, sphere formation) NB TICs vs SKPs",[1],3-50 fold
COc1cc([C@@H]2c3cc4c(cc3[C@@H](O[C@@H]3O[C@@H]5CO[C@@H](c6cccs6)O[C@H]5[C@H](O)[C@H]3O)[C@H]3COC(=O)[C@H]23)OCO4)cc(OC)c1O [Teniposide],"Fold difference in potency (EC50, sphere formation) NB TICs vs SKPs",[1],> 10 fold
CC[C@]1(O)C[C@@H]2CN(CCc3c([nH]c4ccccc34)[C@@](C(=O)OC)(c3cc4c(cc3OC)N(C)[C@H]3[C@@](O)(C(=O)OC)[C@H](OC(C)=O)[C@]5(CC)C=CCN6CC[C@]43[C@@H]65)C2)C1 [Vinblastine sulfate],Cytotoxicity to NB67 cells,[3],not cytotoxic
same,"Fold difference in potency (EC50, sphere formation) NB TICs vs SKPs",[1],> 10 fold
same,Reduction of tumour weight relative to vehicle-treated controls,[4]; 0.25 mg/kg IP daily,43.4%
CC[C@]1(O)C[C@H]2CN(CCc3c([nH]c4ccccc34)[C@@](C(=O)OC)(c3cc4c(cc3OC)N(C=O)[C@H]3[C@@](O)(C(=O)OC)[C@H](OC(C)=O)[C@]5(CC)C=CCN6CC[C@]43[C@@H]65)C2)C1 [Vincristine sulfate],Cytotoxicity to NB67 cells,[3],not cytotoxic
CO[C@H]1C[C@@H]2CC[C@@H](C)[C@@](O)(O2)C(=O)C(=O)N2CCCC[C@H]2C(=O)O[C@H]([C@H](C)C[C@@H]2CC[C@@H](O)[C@H](OC)C2)CC(=O)[C@H](C)/C=C(\C)[C@@H](O)[C@@H](OC)C(=O)[C@H](C)C[C@H](C)/C=C/C=C/C=C/1C [rapamycin],Effect on sphere formation of SKPs,[5],little effect
same,"Sensitivity of SH-SY5Y cells, alamarBlue assay",[6],not effective
same,Reduction of tumour weight relative to vehicle-treated controls,[7],74.0%
same,"Sensitivity of SK-N-AS cells, alamarBlue assay",[8],not effective
same,Time to decrease of cell viability (trypan blue exclusion),[9],24 h
same,Apoptosis in NB12 and NB122R cells,[10],induced features of apoptosis
same,Reduction of sphere-forming ability in treated tumours,[11],7.75 fold
same,Phosphorylation of p70S6K and S6RP,[12],rapidly inhibited
same,Reduction of tumour weight relative to vehicle-treated controls,[4]; 3 mg/kg IP daily,82.6%
same,Effect on sphere formation of SMS-KCNR cells,[13],little effect
